Data: ChEMBL document CHEMBL1138656, “Design, synthesis, and evaluation of sugar amino acid based inhibitors of protein prenyl transferases PFT and PGGT-1” (J Med Chem, 2004)

Tests used:
[1] = biological target: Protein farnesyltransferase (Homo sapiens, UniProt P49354+P49356); assay: Inhibition of [3H]FPP incorporation by Protein Farnesyltransferase; format: protein-complex assay
Method in brief: (§1)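 Cell-free prenyltransferase assay measuring inhibition of enzyme-catalysed incorporation of tritiated prenyl donor: [3H]FPP for PFT, the corresponding tritiated geranylgeranyl donor for PGGT-1. The buffer was Tris, pH 7.4, with dithiothreitol, which removes the cysteine S-tert-butyl group. Each determination used five compound concentrations. The IC50 came from a fitted concentration–inhibition curve and is the mean of three determinations.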

[2] = biological target: Geranylgeranyl transferase type I (Homo sapiens, UniProt P49354+P53609); assay: Inhibition of [3H]GGPP incorporation by Protein Geranylgeranyl transferase type I; format: protein-complex assay; method in brief: as §1

Row | Structure (SMILES) | IC50 [1] | IC50 [2]
1 | C=C(N[C@@H](CCSC)C(=O)O)[C@H]1O[C@H](CNC(=O)[C@@H](N)CSSC(C)(C)C)CC[C@@H]1OCc1ccccc1 | ~1000 µM | 311 µM
2 | CSCC[C@H](NC(=O)[C@H]1O[C@H](CNC(=O)[C@@H](N)CSSC(C)(C)C)CC[C@@H]1OCc1ccccc1)C(=O)O | 42 µM | 48 µM
3 | C=C(N[C@@H](CC(C)C)C(=O)O)[C@H]1O[C@@H](CNC(=O)[C@@H](N)CSSC(C)(C)C)CCC1O (some centres undefined) | > 1000 µM | 261 µM
4 | C=C(N[C@@H](CCSC)C(=O)O)[C@H]1O[C@@H](CNC(=O)[C@@H](N)CSSC(C)(C)C)CC[C@@H]1OCc1ccccc1 | > 1000 µM | 500 µM

More lines, in order of falling IC50 [1], values ahead:

Row | IC50 [1] | IC50 [2] | Structure (SMILES)
5 | 321 µM | 206 µM | CC(C)C[C@H](NC(=O)[C@H]1O[C@H](CNC(=O)[C@@H](N)CSSC(C)(C)C)CC[C@@H]1OCc1ccccc1)C(=O)O
6 | 91 µM | 521 µM | C[S+]([O-])CC[C@H](NC(=O)[C@H]1O[C@H](CNC(=O)[C@@H](N)CSSC(C)(C)C)CC[C@@H]1OCc1ccccc1)C(=O)O (some centres undefined)
7 | 57 µM | 14 µM | CC(C)C[C@H](NC(=O)[C@H]1O[C@@H](CNC(=O)[C@@H](N)CSSC(C)(C)C)CC[C@@H]1OCc1ccccc1)C(=O)O
8 | 2.2 µM | > 1000 µM | C[S+]([O-])CC[C@H](NC(=O)[C@H]1O[C@@H](CNC(=O)[C@@H](N)CSSC(C)(C)C)CC[C@@H]1OCc1ccccc1)C(=O)O (some centres undefined)
9 | 0.42 µM | – | CC[C@H](C)[C@H](NC(=O)[C@@H](NC(=O)[C@@H](N)CS)C(C)C)C(=O)N[C@@H](CCSC)C(=O)O
10 | 0.25 µM | > 1000 µM | CSCC[C@H](NC(=O)[C@H]1O[C@@H](CNC(=O)[C@@H](N)CSSC(C)(C)C)CC[C@@H]1OCc1ccccc1)C(=O)O
